# aSyn UTR inh = MLPCN primary screen, SNCA 5' untranslated region. alpha-synuclein 5'UTR reporter, inhibitor activity. inhibition, % (tested at 7.5 µM). hit rate 0.82% among 300,000; in the data active = inhibition above about 60%;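 note: H4 neuroglioblastoma cells stably carrying SNCA 5'UTR luciferase fusion; 0% = DMSO wells and 100% = positive control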
# Jurkat NFkB inh = inhibitors of the PMA/ionomycin-induced NF-kB reporter in Jurkat cells; hit rate 0.53% among 330,000; AID 435003; inhibition, % at 4 µM; PMA/ionomycin-induced NF-kB luciferase reporter, luminescence; in the data active = inhibition above about 50%
# IMP-1 inhibitor = blocks Pseudomonas aeruginosa IMP-1 metallo-beta-lactamase | purified IMP-1, nitrocefin hydrolysis, epi-absorbance fluorescence | inhibition, % at 5.6 µM | hit rate 0.45% among 290,000;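 active = inhibition above the mean plus 3 SD of all compounds in the same screening run, cut at about 4.5% in these data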;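 note: 0% = IMP-1 with DMSO and 100% = DMSO wells lacking enzyme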
#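 Test system: recombinant IMP-1 enzyme, purified / Medium: HEPES buffer pH 7.1 with ZnSO4 and Brij 35 / Doses: single dose, 5.6 µM / Times: 25 °C, 15 min preincubation, 25 min reaction / Detection: Epi-absorbance via hydrolysed-nitrocefin quenching of white-plate fluorescence, 480/530 nm, EDTA stop / Evaluation: percent inhibition from optical density relative to buffer-blank wells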
# Mdm2-MdmX inh = inhibitors of human Mdm2/MdmX interaction; O15151+Q00987; SaOS-2 split-luciferase Mdm2/MdmX complementation, luminescence; inhibition, % at 8 µM; hit rate 3% among 330,000; AID 485346;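 active = inhibition of at least 50% at 8 µM in the primary screen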
# 697 NFkB inh = inhibitors of the PMA/ionomycin-induced NF-kB reporter in 697 B cells. AID 435022. inhibition, % at 4 µM. hit rate 0.33% among 330,000. 697 B-cell NF-kB luciferase reporter, 16 h; in the data active = inhibition above about 35%
# VIM-2 inhibitor = inhibitors of Pseudomonas aeruginosa VIM-2 metallo-beta-lactamase. purified VIM-2, nitrocefin hydrolysis, epi-absorbance fluorescence. inhibition, % at 5.6 µM. hit rate 0.89% among 290,000. AID 1527;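 active = inhibition above the mean of all tested compounds plus 3 SD, cutoff set per screening run, cut at about 7.5% in these data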;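 note: red hydrolysis product quenches plate fluorescence so inhibitors raise well fluorescence; 0% = enzyme with DMSO and 100% = DMSO without enzyme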
# * hit, by the source's call; / = no result shown. In the library only some 4.7% were active in any assay of this set; here they are far more common.
SMILES,aSyn UTR inh,Jurkat NFkB inh,IMP-1 inhibitor,Mdm2-MdmX inh,697 NFkB inh,VIM-2 inhibitor
O=C(COc1ccc2c3c(c(=O)oc2c1)CCC3)N1CCN(c2ccc(F)cc2)CC1,4.0,13.2,-2.5,29.2,15.7,9.1*
O=C(Oc1ccccc1)c1c(Cl)cccc1P(=O)(O)O,12.4,4.8,1.3,21.8,18.6,8.5*
CNC(=S)/N=C/NOCc1c(Cl)cccc1Cl,-38.9,-0.3,-2.2,7.1,-28.2,-3.8
COc1ccc2cc[nH]c2c1,70.8*,11.0,-0.3,14.6,-4.5,-0.1
CC(C)n1nccc1NC(=O)Nc1ccccc1,-22.2,-1.5,9.1*,-6.9,8.9,-0.1
CCOc1ccc(-c2nc(CSCC(=O)N3CCN(c4cccc(OC)c4)CC3)c(C)o2)cc1,68.5*,21.2,-3.4,25.1,11.8,-0.2
Cc1ccc(S(=O)(=O)N(C)C)cc1NC(=O)c1ccc2ccccc2n1,-22.6,-22.5,-4.4,-10.7,-10.3,-1.7
CC(OC(=O)COc1ccccc1Cc1ccccc1)C(=O)N(C)c1ccccc1 (stereo unspecified),-2.1,-5.2,/,6.2,2.5,/
CN(C)CCNC(=O)C1CCN(S(=O)(=O)c2ccc3ccccc3c2)CC1,3.9,-17.5,-2.9,-1.0,-19.4,-2.8
CC(=O)c1sc(NC(=O)c2cc(-c3ccccc3)nn2-c2ccccc2)nc1C,-23.7,-4.9,-2.3,31.7,-13.6,0.9
COc1ccc(NS(=O)(=O)c2cn(C)cn2)c(OC)c1,9.2,0.7,-6.2,-13.1,1.1,-1.1
Cc1cc(C)nc(N2C(=O)CC(C(C)c3ccccc3)C2=O)n1 (stereo unspecified),25.2,15.4,9.3*,-7.5,3.6,-1.0
CCOC(=O)C(OC(=O)c1sc(=S)n(C)c1C)C(C)=O (stereo unspecified),31.4,8.9,2.2,8.8,29.8,9.2*
COc1cc(-c2nnc3sc(-c4ccncc4)nn23)cc(OC)c1OC,10.7,1.9,/,21.3,18.3,/
Cc1ccc(SCC(=O)Nc2cc([N+](=O)[O-])ccc2O)cc1,-52.2,-6.3,-2.5,2.4,-10.7,-2.7
Nc1nnc(SCC(=O)NNC(=O)c2ccc([N+](=O)[O-])cc2)s1,/,-2.0,/,-2.8,13.7,/
O=C(O)CN1CCN(Cc2ccccc2)C1=O,-1.6,3.2,-4.3,-18.7,18.4,0.9
O=C(NNc1ccccc1[N+](=O)[O-])Nc1cccc(Cl)c1,2.5,-2.0,0.8,26.8,3.8,1.1
COc1ccc(N2CCN(C(=O)COC(=O)c3cc(S(=O)(=O)N(C)C)ccc3N3CCCC3)CC2)cc1,1.1,-6.1,/,1.6,17.9,/
N#C/C(=C\c1ccc(OCc2ccc(Br)cc2)cc1)C(=O)Nc1cccc(C(=O)O)c1,-76.2,/,6.3*,/,/,-5.1
O=C(O)c1ccc(N/N=C/c2c[nH]c3ccccc23)cc1,78.6*,35.4,-1.9,-0.4,-92.9,-3.7
Cc1ccc2ccc3cccnc3c2n1,-51.3,/,-26.6,/,/,9.5*
Cc1ccc(C)c(NC(=S)N2CCC(NC(=O)c3ccco3)CC2)c1,-2.2,13.3,-2.0,2.3,12.5,-1.5
COCCNc1ccc(N2C(=O)CCCC2=O)cc1[N+](=O)[O-],1.5,11.3,-2.3,7.3,11.6,-3.4
O=C(Nc1cccc(O)c1)c1cc(-c2ccc3c(c2)OCO3)on1,69.3*,-27.9,-1.6,39.6,-100.1,-2.8
SMILES,aSyn UTR inh,Jurkat NFkB inh,IMP-1 inhibitor,Mdm2-MdmX inh,697 NFkB inh,VIM-2 inhibitor
O=C1NC(=S)S/C1=C\c1ccc(SCc2ccco2)o1,/,/,9.7*,/,/,3.7
Cc1ccc(S(=O)(=O)Nc2ccc(-c3nc4ccc(C)cc4s3)cc2)cc1,-2.6,0.9,-2.2,11.6,-16.6,-2.2
CCOc1ccc(-c2ccc(SC)nn2)cc1,75.6*,-46.8,-2.2,20.9,-35.7,-0.7
CN(CC1CCCO1)S(=O)(=O)c1ccc(C(=O)Nc2ccc3c(c2)OCO3)cc1 (stereo unspecified),-4.3,5.2,-3.4,5.0,4.9,-1.5
C[C@@H]1CN(c2c(F)c(N)c3c(=O)c(C(=O)O)cn(C4CC4)c3c2F)C[C@H](C)N1,/,/,-1.4,/,/,8.4*
CCc1c(C)c2cc(Cl)c(O)c(CN(CC)CC)c2oc1=O,-5.0,-13.4,8.8*,3.5,20.4,-2.0
O=C(Cn1c(=O)cnc2ccccc21)NNC(=O)c1ccccc1Cl,/,1.6,/,25.2,2.4,/
Oc1ccc(/C=N/n2c(-c3ccccc3)n[nH]c2=S)cc1,26.4,9.4,0.2,20.8,11.0,9.2*
CCN(CC)CCC(c1ccc(N(C)C)cc1)c1c(OC)cc(OC)c2ccc(=O)oc12 (stereo unspecified),4.5,4.1,/,-7.6,4.0,/
O=C(CN1CCN(c2cccc(Cl)c2)CC1)NC1CCCc2ccccc21 (stereo unspecified),12.9,3.0,-1.4,27.1,-5.9,-0.8
O=C(/C=C1\NC2(CCCC2)Cc2ccccc21)C(=O)N/N=C/c1ccccc1O,74.3*,-9.7,-3.4,45.1,-41.5,-4.3
C=CCn1c(-c2sccc2C)n[nH]c1=S,1.4,-9.6,-3.5,-3.7,-20.4,8.8*
CCCC(C)C(=O)Nc1nc(C)c(-c2csc(Nc3cc(Cl)ccc3C)n2)s1 (stereo unspecified),-6.7,-3.3,9.9*,1.9,-22.0,-2.4
CCOCCCn1c(=N)c(S(=O)(=O)c2ccccc2)cc2c(=O)n3cc(C)ccc3nc21,0.5,-15.5,-3.4,6.7,-13.6,11.0*
N#Cc1ccsc1NC(=O)CCN1CCN(C(c2ccccc2)c2ccccc2)CC1,9.1,-4.8,-2.5,-0.6,2.6,-1.0
O=C(Nc1scc(-c2cccs2)c1C(=O)O)c1cccs1,-34.7,-8.3,15.3*,-12.2,2.1,2.7
O=C(O)c1ccc(COc2ccc(CO)cc2Cl)cc1,-92.4,-5.8,-2.7,6.9,-60.7,-5.3
